Results from ChEMBL document CHEMBL1129547, “Synthesis and biological evaluation of naphthyldesferrithiocin iron chelators” (1996).

Tests used:
[1] = The amount of iron absorbed by the treated animals at postdrug dosage of 300(umol/kg) (route sub cutaneous) using 40% cremophore as vehical in Cebus monkeys; type: functional
Summary of the method: (§1)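 Iron-overloaded Cebus monkeys were kept in metabolic cages on a low-iron liquid diet starting 7 days before dosing, fed by body weight with intake monitored, and fasted 24 h before dosing. They were sedated with ketamine (7–10 mg/kg im) plus scopolamine (0.04–0.07 mg/kg im). Urine and feces were collected every 24 h over days 1–3 and iron measured by flame AA. Iron balance = dietary intake − (urinary + fecal iron).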

[2] = The amount of iron absorbed by the treated animals at postdrug dosage of 300(umol/kg) (route per oral)using 40% cremophore as vehical in Cebus monkeys; type: functional; summary of the method: as §1
[3] = The amount of iron absorbed by the untreated over a period of 3 days animals at prodrug dosage of 300(umol/kg) (route sub cutaneous) using 40% cremophore as vehical in Cebus monkeys; type: functional
Summary of the method: (§2)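 Baseline period in iron-overloaded Cebus monkeys housed in metabolic cages on a low-iron liquid diet begun 7 days before dosing, fed by body weight with intake monitored. Iron intake and output were measured over the 3 days before drug administration (day −2 to day 0). Urine and feces were collected at 24-h intervals and iron determined by flame atomic absorption. Net balance = intake − (urinary + fecal iron).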

[4] = The amount of iron absorbed by the untreated over a period of 3 days animals at prodrug dosage of 300(umol/kg) (route per oral)using 40% cremophore as vehical in Cebus monkeys; type: functional; summary of the method: as §2
[5] = The amount of iron absorbed by the untreated over a period of 3 days animals at prodrug dosage of 150(umol/kg) (route sc)using distill water as vehical; type: functional, Cercopithecidae; summary of the method: as §2
[6] = The amount of iron absorbed by the treated animals at postdrug dosage of 150(umol/kg) (route sc)using distill water as vehical; type: functional, Cercopithecidae; summary of the method: as §1
[7] = The amount of iron absorbed by the treated animals at postdrug dosage of 150(umol/kg) (route per oral)using 40% cremophore as vehical in Cebus monkeys; type: functional; summary of the method: as §1
[8] = The amount of iron absorbed by the untreated over a period of 3 days animals at prodrug dosage of 150(umol/kg) (route per oral)using 40% cremophore as vehical in Cebus monkeys; type: functional; summary of the method: as §2

Row | Structure (SMILES) | Postdrug [1] [µg/kg] | Postdrug [2] [µg/kg] | Predrug [3] [µg/kg] | Predrug [4] [µg/kg] | Predrug [5] [µg/kg] | Postdrug [6] [µg/kg] | Postdrug [7] [µg/kg] | Predrug [8] [µg/kg]
1 | O=C(O)[C@@H]1CSC(c2cc3ccccc3cc2O)=N1 | 120 | 49 | 80 | 118 | – | – | – | –
2 | O=C(O)[C@@H]1CSC(c2c(O)ccc3ccccc23)=N1 | -9 | 63 | 26 | 54 | – | – | – | –
3 | O=C(O)[C@H]1CSC(c2c(O)ccc3ccccc23)=N1 | – | 381 | – | 358 | – | – | – | –
4 | CC(=O)N(O)CCCCCNC(=O)CCC(=O)N(O)CCCCCNC(=O)CCC(=O)N(O)CCCCCN [DEFEROXAMINE] | – | – | – | – | 217 | 245 | – | –
5 | O=C(O)[C@H]1CSC(c2cc3ccccc3cc2O)=N1 | 156 | -162 | 164 | 25 | – | – | – | –
6 | C[C@]1(C(=O)O)CSC(c2ncccc2O)=N1 [DESFERRITHIOCIN] | – | – | – | – | – | – | -500 | 230
